Only some compounds are listed: those with a hit (about 1.9% of all), similar ones and a draw of the others.
CHRM5 antagonist = human M5 muscarinic receptor antagonists, primary screen, CHO cells, Fluo-8 calcium fluorescence. CHO-hM5 cells, ACh EC80. inhibition, % at 3 µM. hit rate 0.59% among 360,000. AID 624040, 2012;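 active = inhibition above a per-plate cutoff, the mean of that plate's test compounds plus 3 SD, cut at about 27% in these data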;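 note: 0% = acetylcholine EC80 with DMSO and 100% = DMSO without agonist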
CHRM4 agonist = human M4 muscarinic receptor agonists, primary screen, CHO-K1 cells, Fluo-8 calcium fluorescence; AID 624127, 2012; hit rate 0.14% among 360,000; CHO-K1 hM4/Gqi5; vehicle 0%, full acetylcholine response 100%; activation, % at 3 µM;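 active = activation above the run mean over all test wells plus 3 SD, cut at about 32% in these data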;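 note: peak over basal fluorescence ratio per well then scaled between controls; 0% = DMSO wells and 100% = acetylcholine at EC100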
Target sequence (P08173 whole entry, looked up): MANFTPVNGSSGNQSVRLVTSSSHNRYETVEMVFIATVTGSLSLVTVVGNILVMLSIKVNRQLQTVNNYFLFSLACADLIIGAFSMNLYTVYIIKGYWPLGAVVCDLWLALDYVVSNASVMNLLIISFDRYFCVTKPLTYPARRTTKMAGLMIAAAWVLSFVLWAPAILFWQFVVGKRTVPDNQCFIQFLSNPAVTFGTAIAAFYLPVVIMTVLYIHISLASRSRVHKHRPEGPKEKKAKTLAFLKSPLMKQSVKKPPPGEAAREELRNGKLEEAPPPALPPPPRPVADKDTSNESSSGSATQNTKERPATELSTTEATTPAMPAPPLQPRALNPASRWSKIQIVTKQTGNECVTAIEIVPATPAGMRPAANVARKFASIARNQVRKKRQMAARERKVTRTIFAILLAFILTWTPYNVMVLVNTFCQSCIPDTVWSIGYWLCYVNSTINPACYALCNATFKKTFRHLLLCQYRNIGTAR
CHRM4 PAM = human M4 muscarinic receptor positive allosteric modulators, primary screen, CHO-K1 cells, Fluo-8 calcium fluorescence; Muscarinic acetylcholine receptor M4 (Homo sapiens), P08173; CHO-K1 hM4/Gqi5, ACh EC20; 0% = ACh EC20, 100% = maximal ACh; activation, % at 3 µM; hit rate 0.4% among 360,000; AID 624126, 2012;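 active = activation above its plate's cutoff, the mean activation of sample wells plus 3 SD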
M5 PAM = human M5 muscarinic receptor positive allosteric modulators, primary screen, CHO-K1 cells, Fluo-8 calcium fluorescence; CHO-K1 hM5, ACh EC20 PAM; 0% = ACh EC20, 100% = ACh EC100; activation, % at 3 µM; hit rate 0.3% among 360,000;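 active = activation above the run cutoff, the mean activation of all test compounds plus 3 SD, cut at about 18% in these data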
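System: CHO-K1 hM5 cells. Reagent: acetylcholine, EC20 level. Compound dosing: single dose, 3 µM nominal final test concentration. Timing: Post-acetylcholine fluorescence recording 140 s. Detection: Fluo-8 calcium fluorescence. Read-out: % activation, ACh-normalized. Benchmarks: ACh EC20 and EC100 wells. Repeats: singlicate, one well per test compound.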
M5 ag = human M5 muscarinic receptor agonists, primary screen, CHO-K1 cells, Fluo-8 calcium fluorescence. activation, % at 3 µM. hit rate 0.19% among 360,000. AID 624037, 2012. CHO-K1 hM5 cells; 0% DMSO wells, 100% maximal acetylcholine response. Muscarinic acetylcholine receptor M5 (Homo sapiens), P08912;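 active = activation above the run's mean over test compounds plus 3 SD, cut at about 23% in these data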;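 note: signal is peak over basal fluorescence ratio across the kinetic read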
M4 antag = human M4 muscarinic receptor antagonists, primary screen, CHO cells, Fluo-8 calcium fluorescence; Muscarinic acetylcholine receptor M4 (Homo sapiens), P08173; CHO-hM4 cells, ACh EC80; inhibition, % at 3 µM; hit rate 0.73% among 360,000;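 active = inhibition above its plate's cutoff, the mean inhibition of sample wells plus 3 SD, cut at about 27% in these data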;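 note: 0% = acetylcholine EC80 with DMSO and 100% = DMSO without agonist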
Numbers without * were called inactive.

SMILES	CHRM5 antagonist	CHRM4 agonist	CHRM4 PAM	M5 PAM	M5 ag	M4 antag
COc1ccc(OCC(O)CNC(=O)Nc2cc(F)ccc2C)cc1 (centres undefined)	8	2	18	11	0	5
Cc1cc(C)cc(OCC(=O)Nc2ccc(N3CCN(C(=O)c4ccco4)CC3)cc2)c1	18	27	-18	-24	6	32*
CC(O)(C#CCN1CCCCC1)c1ccccc1 (centres undefined)	7	1	-11	-13	-7	10
C/C(=N\NC(N)=S)c1ccc(Cl)s1	7	1	-1	1	1	6
Cc1cc(-c2nnc(SCC(=O)Nc3nccs3)o2)no1	-15	-1	16	20*	7	13
CCN(CC)CCCN(C(=O)c1cccc(C)c1)c1nc(-c2ccc(OC)cc2)cs1	16	16	65*	-11	-22	35*
Cc1ccccc1S(=O)c1ccccc1C(=O)O (centres undefined)	7	14	-33	-22	4	13
Cc1ccc(NC(=O)C2CCN(c3ncnc4sc(C)c(C)c34)CC2)cc1S(=O)(=O)N(C)C	0	14	-14	-14	-2	-1
NC(Cc1ccc(C(F)(F)F)cc1)c1csc(NC(=O)NCCc2ccccc2)n1 (centres undefined)	4	39*	-8	4	4	41*
COc1ccc(C)cc1NC(=O)CSc1nnc2ccc(-c3ccncc3)nn12	1	4	-16	0	-4	27*
Cc1ccc(S(=O)(=O)N2CCCC2)cc1C(=O)N1CCC(C)CC1	7	1	7	2	-3	0
CCn1c(CNc2ccccc2Cl)nnc1SCCN1CCCCC1	1	1	-19	-7	-8	33*
O=C1/C(=C\c2ccccc2)CN(C(=O)CCN2CCCCC2)C/C1=C/c1ccccc1	8	4	-10	-3	-10	20
Cc1ccc(S(=O)(=O)CCc2nnc(NC(=O)COc3cccc(C)c3)s2)cc1	7	2	5	1	2	-3
O=C(Nc1cccc(S(=O)(=O)Nc2ccc(Cl)cc2)c1)c1ccc(Cl)nc1	35*	16	-15	-20	5	30*
CCN1CCN(Cc2cccc(Oc3ccc(Cl)cc3)c2)CC1	19	5	-30	-14	-6	18
C/C(=N\NC(=O)c1cc2c(s1)CCC(C)C2)c1ccc[nH]1 (centres undefined)	2	41*	2	6	2	1
CS(=O)(=O)N(CC(=O)NCCSCc1ccccc1Cl)c1ccc(F)cc1	12	4	-2	-7	1	2
CCCCN1C(=O)/C(=C/C=C2\Oc3ccccc3N2CC)SC1=S	25	20	-10	-8	48*	22
O=C(NCCN1CCOCC1)c1ccc(Cl)c(S(=O)(=O)NCc2ccccc2)c1	9	1	22*	11	1	-12
N#Cc1cccc(NC(=S)Nc2ccccc2)c1	8	5	-1	-4	-2	-22
Cc1ccccc1S(=O)Cc1ccc(C(=O)N2CCN(C3CCCCC3)CC2)o1 (centres undefined)	-1	2	-2	0	-1	-18
O=C1NC2(Nc3ccccc31)C(=O)Nc1ccc(Br)cc12 (centres undefined)	98*	0	-1	-30	-15	-3
CCOC(=O)c1c(NC(=O)CN(CC)CC)sc2c1CCN(C(=O)OCC)C2	16	0	7	-8	2	-3
CC(C)Cn1c(N)c(C(=O)COC(=O)CCc2nc3ccccc3s2)c(=O)n(C)c1=O	32*	23	-21	-35	9	14
SMILES	CHRM5 antagonist	CHRM4 agonist	CHRM4 PAM	M5 PAM	M5 ag	M4 antag
CCc1sc(C(=O)Nc2ncccc2C)cc1C	9	2	5	0	0	10
CCCC(O)(CCN1CCOCC1)c1ccc(Cl)cc1 (centres undefined)	19	1	-40	-30	-19	22
COc1ccc(CCN(Cc2cc3cccc(C)c3[nH]c2=O)C(=O)NC2CCCCC2)cc1OC	13	8	-28	-8	-1	31*
CCOc1ccccc1N1CCN(c2ncnc3scc(-c4ccc(OC)cc4)c23)CC1	14	8	-13	-15	-5	27*
COc1cccc(-c2cnc(C(O)c3cc(C)cc(C)c3)[nH]2)c1 (centres undefined)	6	4	0	-3	5	3
Cc1cnc(NC(=O)c2ccncc2)s1	1	0	2	9	-3	-3
CCCOc1cc(N(CC)CC)ccc1/C=C(/C#N)c1nc2ccc(C)cc2[nH]1	56*	31	-33	-19	39*	45*
COC(=O)C(NC(=O)c1ccccc1Cl)(Nc1ncc(S(=O)(=O)c2ccc([N+](=O)[O-])cc2)s1)C(F)(F)F (centres undefined)	7	13	-8	-10	33*	-6
O=C(Nc1ccc(F)cc1)c1cc2cc(Cl)ccc2[nH]1	31*	10	-1	-14	2	-6
COCCNC(=O)C(c1ccc(Cl)cc1)N(C(=O)Cn1nnc2ccccc21)c1cccnc1 (centres undefined)	1	0	6	3	-7	-12
O=C(c1ccc(S(=O)(=O)c2cccc(Cl)c2)c([N+](=O)[O-])c1)N1CCN(c2ccccn2)CC1	52*	24	-27	-32	5	44*
CCC1(C(N)=O)CC2C=CC1C2 (centres undefined)	0	1	-5	-6	4	-1
Cc1ccc(C(C)C)c(OCCN)c1	3	1	1	-2	-5	3
CC1CCc2c(sc(NC(=O)CCC(=O)O)c2C(=O)NC2CC2)C1 (centres undefined)	11	1	1	-6	-5	-8
COc1cccc(CNC(=O)CN(C)S(=O)(=O)c2cnc[nH]2)c1	-11	1	4	20*	0	-14
CC(C)(CO)NCC(=O)Nc1cc(C(F)(F)F)cc(NC(=O)CNC(C)(C)CO)c1Cl	4	1	21*	1	-1	6
N#CC1=C2CCCCC2(O)NC1=O (centres undefined)	2	0	0	-1	0	-6

Assay outcomes deposited in PubChem by The Scripps Research Institute Molecular Screening Center.
